Active and inactive are the calls of the source. The rule behind the calls is not given here.
How the values were obtained:
Adenosine receptor A2a [1] = molecular target: T1, Adenosine receptor A2a (Homo sapiens, UniProt P29274)
Adenosine receptor A1 [2] = molecular target: T2, Adenosine receptor A1 (Homo sapiens, UniProt P30542); experiment: Displacement of [3H]CPX from human Adenosine A1 receptor expressed in DDT1MF-2 cells; type: cell-based
T2 sequence (P30542 whole entry): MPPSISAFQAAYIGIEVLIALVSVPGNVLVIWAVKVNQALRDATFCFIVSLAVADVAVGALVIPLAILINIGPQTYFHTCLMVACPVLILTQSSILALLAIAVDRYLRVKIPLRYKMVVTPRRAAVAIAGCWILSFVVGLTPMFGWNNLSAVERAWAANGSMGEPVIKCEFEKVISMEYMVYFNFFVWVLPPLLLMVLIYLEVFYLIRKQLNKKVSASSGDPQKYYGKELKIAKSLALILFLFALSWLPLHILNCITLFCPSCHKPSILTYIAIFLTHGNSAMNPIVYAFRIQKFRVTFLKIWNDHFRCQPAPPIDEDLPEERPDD

[3] = molecular target: T3, Adenosine receptor A1 (Homo sapiens) (UniProt P30542)
T3 sequence (whole entry): T2 sequence (P30542 whole entry)

Adenosine receptor A2a [4] = molecular target: T1, Adenosine receptor A2a; experiment: Agonist activity at human Adenosine A2A receptor expressed in yeast cells coexpressed with chimeric GPA1/Galphas at 100 uM after 16 hrs by beta-galactosidase reporter gene assay; type: cell-based
Summary of the method: (§1)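 Human receptor expressed from GAPDH promoter (p426-GPD) in Δfar1 FUS1-lacZ yeast with Gpa1p(1-467) carrying the 5 C-terminal Gα residues. Cells are grown overnight in SD-URA at 30°C, diluted 1:10 and grown 8 h. They are set to OD600 0.02 and given compound at 1% v/v DMSO for 16 h at 30°C. A2A strain is grown in SD-URA-HIS, with 5 mM 3-amino-triazole in treatment media. Read-out: ONPG, (OD430−OD620)/OD620.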

Adenosine receptor A1 [5] = molecular target: T2, Adenosine receptor A1; experiment: Displacement of [3H]CPX from human Adenosine A1 receptor expressed in CHO cells; type: cell-based
[6] = molecular target: T3, Adenosine receptor A1 (Homo sapiens); experiment: Agonist activity at human Adenosine A1 receptor expressed in yeast cells coexpressed with chimeric GPA1/Galphai1 at 100 uM after 16 hrs by beta galactosidase reporter gene assay; type: cell-based
Summary of the method: as §1

Adenosine receptor A1 [7] = molecular target: T2, Adenosine receptor A1; experiment: Competitive antagonist activity at human Adenosine A1 receptor expressed in yeast cells after 16 hrs by LacZ reporter gene assay; type: cell-based; conditions: read-out: pA2 (converted)
[8] = molecular target: T4, Adenosine receptor A2b (Homo sapiens) (UniProt P29275); experiment: Agonist activity at human Adenosine A2B receptor expressed in yeast cells coexpressed with chimeric GPA1/Galphas at 100 µM after 16 hrs by beta-galactosidase reporter gene assay; type: cell-based
T4 sequence (whole entry): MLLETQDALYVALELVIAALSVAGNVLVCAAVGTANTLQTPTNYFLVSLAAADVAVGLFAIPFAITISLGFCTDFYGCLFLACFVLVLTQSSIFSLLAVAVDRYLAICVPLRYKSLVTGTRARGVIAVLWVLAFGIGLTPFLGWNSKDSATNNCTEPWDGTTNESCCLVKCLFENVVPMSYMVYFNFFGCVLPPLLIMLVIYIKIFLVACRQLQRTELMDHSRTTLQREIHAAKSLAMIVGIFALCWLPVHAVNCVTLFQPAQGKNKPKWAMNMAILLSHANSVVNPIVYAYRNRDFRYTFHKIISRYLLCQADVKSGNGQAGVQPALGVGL
Summary of the method: (§2)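 Yeast (Δfar1, FUS1-lacZ) express A2BR from the GAPDH promoter alongside Gpa1p/Gαs chimera. The OD600 is 0.02 and compound is added in 1% v/v DMSO for 16 h at 30°C. β-Galactosidase is read with ONPG at OD430, normalised as (OD430−OD620)/OD620. […] Three-parameter logistic fit gives EC50 and Emax. Data are from 5-8 independent experiments.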

[9] = molecular target: T4, Adenosine receptor A2b (Homo sapiens); experiment: Binding affinity to human Adenosine A2B receptor expressed in yeast cells coexpressed with GPA1/Galphas; type: cell-based
Summary of the method: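 pKA is derived by non-linear regression of the operational model of agonism applied to 16 h yeast FUS1-lacZ concentration-response data, with A2BR coupled to the GPA1/Gαs chimera.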

[10] = molecular target: T4, Adenosine receptor A2b (Homo sapiens); experiment: Agonist activity at human Adenosine A2B receptor expressed in yeast cells coexpressed with chimeric GPA1/Galphas after 16 hrs by beta-galactosidase reporter gene assay relative to NECA; type: cell-based
Summary of the method: as §2

Adenosine receptor A3 = molecular target: T5, Adenosine receptor A3 (Homo sapiens, UniProt P0DMS8); experiment: Agonist activity at human Adenosine A3 receptor transfected in CHO-K1 cells assessed as inhibition of forskolin-stimulated cAMP production after 30 mins by multimode microplate reader analysis; type: functional, cell-based
T5 sequence (P0DMS8 whole entry): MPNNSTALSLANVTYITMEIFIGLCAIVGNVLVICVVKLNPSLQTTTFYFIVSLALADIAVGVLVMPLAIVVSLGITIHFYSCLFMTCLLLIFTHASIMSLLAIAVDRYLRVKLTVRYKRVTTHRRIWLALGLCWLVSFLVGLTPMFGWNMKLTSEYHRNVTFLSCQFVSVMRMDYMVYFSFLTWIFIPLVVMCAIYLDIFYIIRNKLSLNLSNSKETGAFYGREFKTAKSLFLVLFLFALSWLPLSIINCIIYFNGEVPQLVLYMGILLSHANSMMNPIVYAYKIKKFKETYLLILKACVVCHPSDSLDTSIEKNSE
Summary of the method: (§3)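 CHO-K1 cells are transiently transfected with receptor (2 µg DNA, FuGene 6) and harvested at 48 h. They are co-incubated with 10 µM forskolin and ligand (10 pM to 1 µM) for 30 min at room temperature. cAMP is measured by LANCE kit. Data are expressed as % of the 10 µM forskolin response.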

Adenosine receptor A2a [11] = molecular target: T1, Adenosine receptor A2a; remark: listed apart in the source
Adenosine receptor A2b = molecular target: T6, Adenosine receptor A2b (Homo sapiens, UniProt P29275); experiment: Agonist activity at human Adenosine A2B receptor expressed in yeast cells coexpressed with chimeric GPA1/Galphas after 16 hrs by beta-galactosidase reporter gene assay; type: cell-based
T6 sequence (P29275 whole entry): T4 sequence (whole entry)
Summary of the method: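 Yeast (Δfar1, FUS1-lacZ) express A2BR from the GAPDH promoter alongside Gpa1p/Gαs chimera. The OD600 is 0.02 and compound is added in 1% v/v DMSO for 16 h at 30°C. β-Galactosidase is read with ONPG at OD430, normalised as (OD430−OD620)/OD620. Three-parameter logistic fit gives EC50 and Emax. Data are from 5-8 independent experiments.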

Adenosine receptor A1 [12] = molecular target: T2, Adenosine receptor A1; experiment: Agonist activity at human Adenosine A1 receptor transfected in CHO-K1 cells assessed as inhibition of forskolin-stimulated cAMP production after 30 mins by multimode microplate reader analysis; type: functional, cell-based
Adenosine receptor A1 [13] = molecular target: T2, Adenosine receptor A1; experiment: Agonist activity at human Adenosine A1 receptor expressed in yeast cells coexpressed with chimeric GPA1/Galphai1 after 16 hrs by beta galactosidase reporter gene assay; type: cell-based
[14] = molecular target: T4, Adenosine receptor A2b (Homo sapiens)
Adenosine receptor A2a [15] = molecular target: T1, Adenosine receptor A2a; experiment: Agonist activity at human Adenosine A2A receptor expressed in yeast cells coexpressed with chimeric GPA1/Galphas after 16 hrs by beta-galactosidase reporter gene assay; type: cell-based
[16] = molecular target: T7, Adenosine receptor A3 (Homo sapiens) (UniProt P0DMS8); experiment: Agonist activity at human Adenosine A3 receptor transfected in CHO-K1 cells assessed as inhibition of forskolin-stimulated cAMP production after 30 mins by multimode microplate reader analysis relative to total forskolin; type: functional, cell-based; set-up: concentration or dose not given beside the values
T7 sequence (whole entry): T5 sequence (P0DMS8 whole entry)
Summary of the method: as §3, with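 “h. Cells are resuspended in PBS with 0.1% BSA and 25 µM rolipram, at 2500 cells/well.” for “h.”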

[17] = molecular target: T3, Adenosine receptor A1 (Homo sapiens); remark: listed apart in the source

T1 sequence (P29274 whole entry): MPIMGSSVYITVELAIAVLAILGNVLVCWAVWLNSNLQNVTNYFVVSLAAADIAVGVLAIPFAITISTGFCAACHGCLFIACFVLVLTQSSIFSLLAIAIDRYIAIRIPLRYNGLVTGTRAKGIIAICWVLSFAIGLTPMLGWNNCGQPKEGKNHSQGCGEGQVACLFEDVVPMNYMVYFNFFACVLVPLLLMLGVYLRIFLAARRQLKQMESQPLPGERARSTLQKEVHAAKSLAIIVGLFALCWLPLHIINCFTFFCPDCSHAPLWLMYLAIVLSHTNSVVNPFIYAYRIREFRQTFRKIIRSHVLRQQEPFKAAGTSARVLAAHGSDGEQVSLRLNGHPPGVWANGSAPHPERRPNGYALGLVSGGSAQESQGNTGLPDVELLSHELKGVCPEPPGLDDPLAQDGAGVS

Row | pKA (Adenosine receptor A2a [1]) | Ki (Adenosine receptor A1 [2]) [µM] | pKA [3] | Activity (Adenosine receptor A2a [4]) | Ki (Adenosine receptor A1 [5]) [µM] | Activity [6] | Kb (Adenosine receptor A1 [7]) [µM] | Activity [8] | pKA [9] | Emax [10] [%] | IC50 (Adenosine receptor A3) [µM] | log(activity) (Adenosine receptor A2a [11]) | EC50 (Adenosine receptor A2b) [µM] | IC50 (Adenosine receptor A1 [12]) [pM] | EC50 (Adenosine receptor A1 [13]) [µM] | log(activity) [14] | EC50 (Adenosine receptor A2a [15]) [µM] | Activity [16] [%] | log(activity) [17] | SMILES
1 | inactive | 0.113 | inactive | inactive | 1.1 | inactive | 5.01 | inactive | inactive |  |  |  |  |  |  |  |  |  |  | O[C@@H]1[C@H](O)[C@@H](CSc2ccccc2F)O[C@H]1n1cnc2c(N[C@@H]3CCC[C@H]3O)ncnc21 [GS-9667]
2 | inactive |  | inactive | inactive |  | inactive | 0.398 | inactive | inactive |  |  |  |  |  |  |  |  |  |  | O[C@@H]1[C@H](O)[C@@H](CSc2ccccc2F)O[C@H]1n1cnc2c(N[C@@H]3CCC[C@H]3OCc3ccccc3)ncnc21
3 | 3.9 |  | 4.3 |  |  |  |  |  | 3.5 | 32.2 | 0.269 | 0.5 | 126 | 29.5 | 1 | 0.1 | 15.8 | -38 | 1.6 | CCNC(=O)[C@H]1O[C@@H](n2cnc3c(N[C@@H]4CCC[C@H]4OCc4ccccc4)ncnc32)[C@H](O)[C@@H]1O

— ChEMBL document CHEMBL3769381 (J Med Chem, 2016)
